Data from publication PMC7439439 (Science Advances, 2020).
Read-outs that look alike come from different tables or passages of the source.

Assays:
[1] = tested on: luciferase-tagged SF8628 flank tumors; test: Flank model of DIPG, intraperitoneal treatment; type: in vivo, athymic-nude mice
Summary of the method: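 Athymic-nude mice received subcutaneous right-flank implants of 40-mm3 chunks of luciferase-tagged SF8628 tumours grown in other nude mice. Tumour presence was confirmed by luciferase scan at 1 week. Dosing began at a mean caliper volume of 140 mm3: reference HDAC inhibitor 10 mg/kg, test compound 12 mg/kg (molecular-weight adjusted), or vehicle (10% DMSO, 36% PEG, 54% PBS). Dosing stopped at 1500 mm3 or euthanasia end points. Tumours were harvested on the last treatment day for acetylated-H3 immunoblot with GAPDH as loading control.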

[2] = tested on: SF8628 orthotopic DIPG tumors; test: Orthotopic SF8628 xenograft, histology after treatment; type: in vivo, SCID mice
Summary of the method: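 NOD/SCID mice received 1 million luciferase-transduced SF8628 cells stereotactically into the pons (1.0 mm right, 0.5 mm posterior, 5.0 mm deep from lambda). Treatment started 21–24 days later over 2 weeks, using four CED infusions about 72 h apart, each over 6 min at 1.67 μl/min. Brains were then harvested. Nuclei on H&E and Ki67+ nuclei were counted on ≥5 40× fields. Apoptosis index was Cc3+ cells divided by tumour area × cellularity. H3Ac+ nuclei were counted per 10× field after colour deconvolution, Gaussian blur and thresholding.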

[3] = tested on: RCAS-based DIPG tumors; test: Survival study in tumor-bearing RCAS mice; type: in vivo
Summary of the method: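 DIPG was induced in 3–5-day-old Ntva/p53fl/fl pups by pontine injection of DF1 cells carrying RCAS-PDGFB, H3K27M-GFP, CRE and luciferase. From day 21–24, over 2 weeks, mice received one of: intraperitoneal 10 mg/kg in 10% DMSO/36% PEG/54% PBS; intraperitoneal vehicle; or one or four CEDs of 10 μl, 100 μM in 1% DMSO/PBS (or vehicle), 72 h apart, each over 6 min. End point was ≥10% weight loss on two consecutive measurements, or other end points. Survival was analysed by log-rank.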

[4] = Safety in mice; type: in vivo
[5] = 11 patients, oral formulation; cited from earlier work
[6] = primate studies, oral delivery; cited from earlier work
[7] = four CED doses at 72-hour intervals

Cc1[nH]c2ccccc2c1CCNCc1ccc(/C=C/C(=O)NO)cc1 [panobinostat]
H3Ac in tumors by Western blotting ([1]; animals sacrificed on the last day of treatment): recovery of H3Ac
tumor growth compared to vehicle ([1]; caliper tumor volume, daily intraperitoneal for 2 weeks): slowed down tumor growth
H3Ac in tumor cells versus intraperitoneal vehicle [2, 7]: increase in H3Ac in tumor cells
Ki67+ cycling cells versus vehicle [2, 7]: decrease in overall Ki67^+ cycling cells
apoptotic cell death, cleaved caspase-3 positive cells [2, 7]: increase in apoptotic cell death
tumor cellularity versus vehicle ([2]; four CED doses at 72-hour intervals, H&E): decrease in tumor cellularity
histological effects (cellularity, Ki67, Cc3, H3Ac) ([2]; systemic treatment): failed to achieve any of these results
median survival ([3]; 4× CED, 10 μl 100 μM, 72 hours apart): 63 days
median survival ([3]; intraperitoneally, 10 mg/kg, over 2 weeks): 35 days
median survival ([3]; single CED session, 10 μl 100 μM): 37.5 days
toxicity after systemic injections [4]: significant toxicities including weight loss
detection in CSF [5]: not detected
detection in CSF [6]: failed at detecting significant amounts
